# Experimental data published in ChEMBL document CHEMBL4689842, “EUbOPEN Chemogenomics Library wave 1” (2021).
# Tested on: HEK-293T
# Experiment: Multiplex assay against HEK293T;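 as to Population Tubulin-Different-Phenotype (%): share of the cells with healthy nuclei that show this phenotype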
# Type: toxicity, cell-based
# Conditions: human
# Outline: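 Live cells carried four stains from seeding: Hoechst33342, BioTracker Green Microtubule Cytoskeleton Dye, MitoTracker Red and Annexin V Alexa Fluor 680. They were imaged on a CQ1 microscope at 37°C and 5% CO2 after compound addition. Using CellPathfinder machine-learning gating, cells were split into Hoechst high-intensity objects or normal cells, normal cells into healthy, pyknosed or fragmented nuclei, and pyknosed cells into mitotic or apoptotic; tubulin, mitochondrial-mass and membrane-permeability phenotypes are per cents of healthy-nucleus cells.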
# [1] = 12 h, 1 µM, compound concentration 1 uM, replicate 1
# [2] = 12 h, 1 µM, compound concentration 1 uM, replicate 2
# [3] = 12 h, 10 µM, compound concentration 10 uM, replicate 1
# [4] = 12 h, 10 µM, compound concentration 10 uM, replicate 2
# [5] = 24 h, 1 µM, compound concentration 1 uM, replicate 1
# [6] = 24 h, 1 µM, compound concentration 1 uM, replicate 2
# [7] = 24 h, 10 µM, compound concentration 10 uM, replicate 1
# [8] = 24 h, 10 µM, compound concentration 10 uM, replicate 2
# [9] = 48 h, 1 µM, compound concentration 1 uM, replicate 1
# [10] = 48 h, 1 µM, compound concentration 1 uM, replicate 2
# [11] = 48 h, 10 µM, compound concentration 10 uM, replicate 1
# [12] = 48 h, 10 µM, compound concentration 10 uM, replicate 2
smiles,measurement,setting,value
Cc1cc(C)cc(-c2cnc3cc(Cl)c(-c4cccc(O)c4)cc3c2OCCCN)c1,Population Apoptotic (%),[1],53%
same,Population Fragmented Nuclei (%),[1],11%
same,Population Healthy Nuclei (%),[1],40%
same,Population Hoechst High Intensity Objects (%),[1],10%
same,Population Membrane Permeable-Phenotype (%),[1],3%
same,Population Mitochondria Different-Phenotype (%),[1],95%
same,Population Mitotic Cells (%),[1],46%
same,Population Normal (%),[1],89%
same,Population Pyknosed Nuclei (%),[1],47%
same,Population Tubulin-Different-Phenotype (%),[1],92%
same,Total Cell Count,[1],349
same,Population Apoptotic (%),[2],31%
same,Population Fragmented Nuclei (%),[2],5%
same,Population Healthy Nuclei (%),[2],43%
same,Population Hoechst High Intensity Objects (%),[2],3%
same,Population Membrane Permeable-Phenotype (%),[2],6%
same,Population Mitochondria Different-Phenotype (%),[2],66%
same,Population Mitotic Cells (%),[2],68%
same,Population Normal (%),[2],96%
same,Population Pyknosed Nuclei (%),[2],50%
same,Population Tubulin-Different-Phenotype (%),[2],63%
same,Total Cell Count,[2],251
same,Population Apoptotic (%),[3],70%
same,Population Fragmented Nuclei (%),[3],23%
same,Population Healthy Nuclei (%),[3],1%
same,Population Hoechst High Intensity Objects (%),[3],13%
same,Population Membrane Permeable-Phenotype (%),[3],33%
same,Population Mitochondria Different-Phenotype (%),[3],33%
same,Population Mitotic Cells (%),[3],29%
same,Population Normal (%),[3],86%
same,Population Pyknosed Nuclei (%),[3],74%
same,Population Tubulin-Different-Phenotype (%),[3],66%
same,Total Cell Count,[3],226
same,Population Apoptotic (%),[4],90%
same,Population Fragmented Nuclei (%),[4],5%
same,Population Healthy Nuclei (%),[4],18%
same,Population Hoechst High Intensity Objects (%),[4],3%
same,Population Membrane Permeable-Phenotype (%),[4],0%
same,Population Mitochondria Different-Phenotype (%),[4],91%
same,Population Mitotic Cells (%),[4],9%
same,Population Normal (%),[4],96%
same,Population Pyknosed Nuclei (%),[4],76%
same,Population Tubulin-Different-Phenotype (%),[4],97%
same,Total Cell Count,[4],192
same,Population Apoptotic (%),[5],53%
same,Population Fragmented Nuclei (%),[5],15%
same,Population Healthy Nuclei (%),[5],26%
same,Population Hoechst High Intensity Objects (%),[5],12%
same,Population Membrane Permeable-Phenotype (%),[5],1%
same,Population Mitochondria Different-Phenotype (%),[5],98%
same,Population Mitotic Cells (%),[5],46%
same,Population Normal (%),[5],87%
same,Population Pyknosed Nuclei (%),[5],57%
same,Population Tubulin-Different-Phenotype (%),[5],90%
same,Total Cell Count,[5],358
same,Population Apoptotic (%),[6],39%
same,Population Fragmented Nuclei (%),[6],6%
same,Population Healthy Nuclei (%),[6],56%
same,Population Hoechst High Intensity Objects (%),[6],2%
same,Population Mitochondria Different-Phenotype (%),[6],81%
same,Population Mitotic Cells (%),[6],60%
same,Population Normal (%),[6],97%
same,Population Pyknosed Nuclei (%),[6],36%
same,Population Tubulin-Different-Phenotype (%),[6],79%
same,Total Cell Count,[6],296
same,Population Apoptotic (%),[7],77%
same,Population Fragmented Nuclei (%),[7],22%
same,Population Healthy Nuclei (%),[7],1%
same,Population Hoechst High Intensity Objects (%),[7],12%
same,Population Membrane Permeable-Phenotype (%),[7],0%
same,Population Mitochondria Different-Phenotype (%),[7],66%
same,Population Mitotic Cells (%),[7],22%
same,Population Normal (%),[7],87%
same,Population Pyknosed Nuclei (%),[7],76%
same,Population Tubulin-Different-Phenotype (%),[7],66%
same,Total Cell Count,[7],232
same,Population Apoptotic (%),[8],94%
same,Population Fragmented Nuclei (%),[8],6%
same,Population Healthy Nuclei (%),[8],9%
same,Population Hoechst High Intensity Objects (%),[8],8%
same,Population Membrane Permeable-Phenotype (%),[8],6%
same,Population Mitochondria Different-Phenotype (%),[8],75%
same,Population Mitotic Cells (%),[8],5%
same,Population Normal (%),[8],91%
same,Population Pyknosed Nuclei (%),[8],83%
same,Population Tubulin-Different-Phenotype (%),[8],75%
same,Total Cell Count,[8],183
same,Population Apoptotic (%),[9],51%
same,Population Fragmented Nuclei (%),[9],17%
same,Population Healthy Nuclei (%),[9],13%
same,Population Hoechst High Intensity Objects (%),[9],18%
same,Population Membrane Permeable-Phenotype (%),[9],0%
same,Population Mitochondria Different-Phenotype (%),[9],87%
same,Population Mitotic Cells (%),[9],48%
same,Population Normal (%),[9],81%
same,Population Pyknosed Nuclei (%),[9],68%
same,Population Tubulin-Different-Phenotype (%),[9],75%
same,Total Cell Count,[9],352
same,Population Apoptotic (%),[10],33%
same,Population Fragmented Nuclei (%),[10],5%
same,Population Healthy Nuclei (%),[10],75%
same,Population Hoechst High Intensity Objects (%),[10],6%
same,Population Membrane Permeable-Phenotype (%),[10],3%
same,Population Mitochondria Different-Phenotype (%),[10],55%
same,Population Mitotic Cells (%),[10],66%
same,Population Normal (%),[10],93%
same,Population Pyknosed Nuclei (%),[10],19%
same,Population Tubulin-Different-Phenotype (%),[10],69%
same,Total Cell Count,[10],406
same,Population Apoptotic (%),[11],80%
same,Population Fragmented Nuclei (%),[11],27%
same,Population Healthy Nuclei (%),[11],1%
same,Population Hoechst High Intensity Objects (%),[11],16%
same,Population Membrane Permeable-Phenotype (%),[11],0%
same,Population Mitochondria Different-Phenotype (%),[11],50%
same,Population Mitotic Cells (%),[11],19%
same,Population Normal (%),[11],83%
same,Population Pyknosed Nuclei (%),[11],71%
same,Population Tubulin-Different-Phenotype (%),[11],50%
same,Total Cell Count,[11],238
same,Population Apoptotic (%),[12],96%
same,Population Fragmented Nuclei (%),[12],15%
same,Population Healthy Nuclei (%),[12],14%
same,Population Hoechst High Intensity Objects (%),[12],7%
same,Population Membrane Permeable-Phenotype (%),[12],12%
same,Population Mitochondria Different-Phenotype (%),[12],79%
same,Population Mitotic Cells (%),[12],3%
same,Population Normal (%),[12],92%
same,Population Pyknosed Nuclei (%),[12],70%
same,Population Tubulin-Different-Phenotype (%),[12],83%
same,Total Cell Count,[12],179
CC(C)(O)CNc1ncc(-c2ccnc(Nc3ccnc(Cl)c3)n2)c(CC2CC2)n1,Population Apoptotic (%),[1],59%
same,Population Fragmented Nuclei (%),[1],14%
same,Population Healthy Nuclei (%),[1],25%
same,Population Hoechst High Intensity Objects (%),[1],16%
same,Population Membrane Permeable-Phenotype (%),[1],4%
same,Population Mitochondria Different-Phenotype (%),[1],90%
same,Population Mitotic Cells (%),[1],40%
same,Population Normal (%),[1],83%
same,Population Pyknosed Nuclei (%),[1],59%
same,Population Tubulin-Different-Phenotype (%),[1],75%
same,Total Cell Count,[1],287
same,Population Apoptotic (%),[2],17%
same,Population Fragmented Nuclei (%),[2],9%
same,Population Healthy Nuclei (%),[2],23%
same,Population Hoechst High Intensity Objects (%),[2],8%
same,Population Membrane Permeable-Phenotype (%),[2],13%
same,Population Mitochondria Different-Phenotype (%),[2],13%
same,Population Mitotic Cells (%),[2],82%
same,Population Normal (%),[2],91%
same,Population Pyknosed Nuclei (%),[2],67%
same,Population Tubulin-Different-Phenotype (%),[2],31%
same,Total Cell Count,[2],133
same,Population Apoptotic (%),[3],72%
same,Population Fragmented Nuclei (%),[3],11%
same,Population Healthy Nuclei (%),[3],5%
same,Population Hoechst High Intensity Objects (%),[3],23%
same,Population Membrane Permeable-Phenotype (%),[3],13%
same,Population Mitochondria Different-Phenotype (%),[3],93%
same,Population Mitotic Cells (%),[3],27%
same,Population Normal (%),[3],76%
same,Population Pyknosed Nuclei (%),[3],83%
same,Population Tubulin-Different-Phenotype (%),[3],86%
same,Total Cell Count,[3],381
same,Population Apoptotic (%),[4],52%
same,Population Fragmented Nuclei (%),[4],4%
same,Population Healthy Nuclei (%),[4],3%
same,Population Hoechst High Intensity Objects (%),[4],14%
same,Population Membrane Permeable-Phenotype (%),[4],28%
same,Population Mitochondria Different-Phenotype (%),[4],85%
same,Population Mitotic Cells (%),[4],47%
same,Population Normal (%),[4],85%
same,Population Pyknosed Nuclei (%),[4],91%
same,Population Tubulin-Different-Phenotype (%),[4],42%
same,Total Cell Count,[4],213
same,Population Apoptotic (%),[5],49%
same,Population Fragmented Nuclei (%),[5],12%
same,Population Healthy Nuclei (%),[5],28%
same,Population Hoechst High Intensity Objects (%),[5],15%
same,Population Membrane Permeable-Phenotype (%),[5],1%
same,Population Mitochondria Different-Phenotype (%),[5],82%
same,Population Mitotic Cells (%),[5],50%
same,Population Normal (%),[5],84%
same,Population Pyknosed Nuclei (%),[5],58%
same,Population Tubulin-Different-Phenotype (%),[5],89%
same,Total Cell Count,[5],319
same,Population Apoptotic (%),[6],27%
same,Population Fragmented Nuclei (%),[6],9%
same,Population Healthy Nuclei (%),[6],34%
same,Population Hoechst High Intensity Objects (%),[6],5%
same,Population Membrane Permeable-Phenotype (%),[6],6%
same,Population Mitochondria Different-Phenotype (%),[6],27%
same,Population Mitotic Cells (%),[6],72%
same,Population Normal (%),[6],94%
same,Population Pyknosed Nuclei (%),[6],56%
same,Population Tubulin-Different-Phenotype (%),[6],68%
same,Total Cell Count,[6],145
same,Population Apoptotic (%),[7],73%
same,Population Fragmented Nuclei (%),[7],15%
same,Population Healthy Nuclei (%),[7],3%
same,Population Hoechst High Intensity Objects (%),[7],23%
same,Population Membrane Permeable-Phenotype (%),[7],11%
same,Population Mitochondria Different-Phenotype (%),[7],100%
same,Population Mitotic Cells (%),[7],26%
same,Population Normal (%),[7],76%
same,Population Pyknosed Nuclei (%),[7],81%
same,Population Tubulin-Different-Phenotype (%),[7],100%
same,Total Cell Count,[7],382
same,Population Apoptotic (%),[8],64%
same,Population Fragmented Nuclei (%),[8],2%
same,Population Healthy Nuclei (%),[8],2%
same,Population Hoechst High Intensity Objects (%),[8],16%
same,Population Membrane Permeable-Phenotype (%),[8],40%
same,Population Mitochondria Different-Phenotype (%),[8],80%
same,Population Mitotic Cells (%),[8],35%
same,Population Normal (%),[8],83%
same,Population Pyknosed Nuclei (%),[8],94%
same,Population Tubulin-Different-Phenotype (%),[8],40%
same,Total Cell Count,[8],208
same,Population Apoptotic (%),[9],40%
same,Population Fragmented Nuclei (%),[9],22%
same,Population Healthy Nuclei (%),[9],29%
same,Population Hoechst High Intensity Objects (%),[9],17%
same,Population Membrane Permeable-Phenotype (%),[9],3%
same,Population Mitochondria Different-Phenotype (%),[9],62%
same,Population Mitotic Cells (%),[9],59%
same,Population Normal (%),[9],82%
same,Population Pyknosed Nuclei (%),[9],47%
same,Population Tubulin-Different-Phenotype (%),[9],68%
same,Total Cell Count,[9],360
same,Population Apoptotic (%),[10],25%
same,Population Fragmented Nuclei (%),[10],5%
same,Population Healthy Nuclei (%),[10],68%
same,Population Hoechst High Intensity Objects (%),[10],5%
same,Population Membrane Permeable-Phenotype (%),[10],10%
same,Population Mitochondria Different-Phenotype (%),[10],10%
same,Population Mitotic Cells (%),[10],75%
same,Population Normal (%),[10],94%
same,Population Pyknosed Nuclei (%),[10],26%
same,Population Tubulin-Different-Phenotype (%),[10],57%
same,Total Cell Count,[10],209
same,Population Apoptotic (%),[11],72%
same,Population Fragmented Nuclei (%),[11],22%
same,Population Healthy Nuclei (%),[11],1%
same,Population Hoechst High Intensity Objects (%),[11],28%
same,Population Membrane Permeable-Phenotype (%),[11],25%
same,Population Mitochondria Different-Phenotype (%),[11],100%
same,Population Mitotic Cells (%),[11],27%
same,Population Normal (%),[11],71%
same,Population Pyknosed Nuclei (%),[11],76%
same,Population Tubulin-Different-Phenotype (%),[11],100%
same,Total Cell Count,[11],373
same,Population Apoptotic (%),[12],63%
same,Population Fragmented Nuclei (%),[12],6%
same,Population Healthy Nuclei (%),[12],3%
same,Population Hoechst High Intensity Objects (%),[12],16%
same,Population Membrane Permeable-Phenotype (%),[12],0%
same,Population Mitochondria Different-Phenotype (%),[12],71%
same,Population Mitotic Cells (%),[12],36%
same,Population Normal (%),[12],83%
same,Population Pyknosed Nuclei (%),[12],89%
same,Population Tubulin-Different-Phenotype (%),[12],71%
same,Total Cell Count,[12],212
